# Test results: PMC12574688 (European journal of medicinal chemistry, 2025)
# Where two headings read alike, the source gives them in different places.
# Legend:
# BRK = BRK (Homo sapiens, UniProt Q13882); experiment: BRK biochemical inhibitory assay; details: for inhibition at 2 µM: read-out: % BRK Inhibition
# In short: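 Human BRK kinase pre-incubated with test compound for 10 min, then substrate and ATP mix added. Kinase reaction run 1 h. ADP-Glo reagent added for 40 min, then kinase detection reagent for 45 min. Luminescence read. Single-point screens run at 2 μM and at 0.2 μM test compound, given as % BRK inhibition.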
# BT-20 cells = experiment: Colony formation assay; type: cell-based; details: varying concentrations
# HCC1806 cells = experiment: Colony formation assay; type: cell-based; details: single concentration of 10 μM
# MDA.MB.231 cell line = experiment: MTT cytotoxicity / cell viability assay; type: cell-based
# MDA.MB.231 cells = experiment: Colony formation assay; type: cell-based; details: varying concentrations
# [1] = system: AKT phosphorylation in BT-20 cells; experiment: Western blot of AKT phosphorylation; type: cell-based; details: vs control, preliminary western blot (Figure S3)
# Sequence of BRK (Q13882 whole entry): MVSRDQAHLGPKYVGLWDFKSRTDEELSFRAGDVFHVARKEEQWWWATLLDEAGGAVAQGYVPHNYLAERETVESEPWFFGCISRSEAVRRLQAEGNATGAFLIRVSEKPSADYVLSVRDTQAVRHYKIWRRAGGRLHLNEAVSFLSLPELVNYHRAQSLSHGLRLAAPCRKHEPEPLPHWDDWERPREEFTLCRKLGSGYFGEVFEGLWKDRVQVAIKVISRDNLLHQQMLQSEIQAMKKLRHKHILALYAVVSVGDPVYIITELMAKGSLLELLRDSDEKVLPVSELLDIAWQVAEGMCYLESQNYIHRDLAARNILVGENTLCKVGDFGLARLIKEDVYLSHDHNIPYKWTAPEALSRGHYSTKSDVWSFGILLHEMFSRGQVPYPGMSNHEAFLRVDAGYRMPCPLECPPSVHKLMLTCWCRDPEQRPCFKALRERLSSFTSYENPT
structure (smiles),measurement,setting,value
"Oc1cccc(Nc2ccnc3[nH]c4ccccc4c23)c1 [Compound 4f, tilfrinib]",Biochemical assay % Inhibition 0.2 μM,"BRK; 0.2 μM, ADP-Glo (Table 3)",86%
same,Biochemical assay % Inhibition 2 μM,"BRK; 2 μM, ADP-Glo (Table 3)",100%
same,IC50,"BRK; read-out: BRK IC50, enzymatic inhibition",25 nM
same,IC50,"BRK; read-out: Biochemical assay IC50, ADP-Glo (Table 3)",25.7 ± 5.05 nM
same,% BRK Inhibition,"BRK; single point, 2 μM, ADP-Glo, pyrimido-indole derivatives (Table 1)",100.0 ± 7.8%
same,colony formation,BT-20 cells,reduce the colony formation
same,colony formation,HCC1806 cells,reduce the colony formation
same,Cellular assay MDA.MB.231 % Inhibition 10 μM,"MDA.MB.231 cell line; MTT, 10 μM, 72h treatment",31.40%
same,cytotoxicity in viability studies,"MDA.MB.231 cell line; viability studies, in words",minimal cytotoxicity
same,colony formation,MDA.MB.231 cells,reduce the colony formation
same,AKT phosphorylation,[1],increase in AKT phosphorylation
"Oc1cccc(-c2cncc(Cl)n2)c1 [Compound 26, 3-(6-chloropyrazin-2-yl)phenol]",inhibition at 2 µM,BRK,29.6 ± 22.9%
"Oc1cccc(-c2cnc3ccccc3n2)c1 [Compound 32, 3-(quinoxalin-2-yl)phenol]",inhibition at 2 µM,BRK,48.9 ± 8.9%
"Oc1cccc(Nc2ncnc3cc(Br)ccc23)c1 [Compound 35, 3-((7-bromoquinazolin-4-yl)amino)phenol]",inhibition at 2 µM,BRK,76.1 ± 7.3%
